ABHD4 inh = ABHD4 inhibitors, primary screen, biochemical, fluorescence polarization, mouse. (Lyso)-N-acylphosphatidylethanolamine lipase (Mus musculus), Q8VD66. purified mABHD4, FP-Rh probe fluorescence polarization. inhibition, % at 8.92 µM. 0.54% of 370,000 active;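 active means inhibition exceeding the mean over every tested compound plus 3 SD, cut at about 30% in these data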
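Test system: mABHD4 protein | Buffer or medium: HEPES pH 7.0 buffer, 150 mM NaCl, 0.01% Pluronic F-127 | Probe or stimulus: FP-Rh fluorescent activity-based probe, added after compound pre-incubation | Timing: Pre-incubation 45 min, probe exposure 60 min, at 25 °C | Technique: Fluorescence polarization, excitation 525 nm, emission 598 nm, BODIPY TMR filters | Repeats: Single well per compound (singlicate)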
PRMT1 inh = PRMT1 methyltransferase inhibitors, primary screen, biochemical, fluorescence polarization; Protein arginine N-methyltransferase 1 (Homo sapiens), Q99873; recombinant PRMT1, activity-based probe fluorescence polarization; inhibition, % at 2.79 µM; 1.3% of 370,000 active;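 active means inhibition above about 21% made by adding two undisclosed values, limit read from the data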
rCAG RNA binder = binders of r(CAG) RNA repeats, primary screen, biochemical, fluorescence | inhibition, % at 3 µM | AID 651821, 2012 | 1.3% of 370,000 active | r(CAG) RNA repeat, TO-PRO-1 dye displacement fluorescence;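 active means inhibition above the plate cutoff, the mean of all test compounds on that plate plus 3 SD, cut at about 35% in these data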;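 further: higher means more dye released from RNA so lower well fluorescence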
TCR CD3 inh = inhibitors of human TCR-CD3 interaction, primary screen, biochemical, fluorescence, TAMRA-labeled TCR probe; inhibition, % at 9.4 µM; 0.37% of 360,000 active; T-cell receptor (TCR); in the data active means inhibition above about 19%;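 further: recombinant mutant TCR 2C K166C tagged with TAMRA read by polarization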
SIAE primary = human SIAE inhibitors, primary screen, biochemical, fluorescence polarization, FP-Rh probe, 1536-well HTS; SIAE FP-Rh probe binding; inhibition, % at 9.66 µM; AID 1053197, 2014; 0.69% of 370,000 active;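 active means inhibition above a cutoff: mean of compounds within the control limits plus 3 SD of those, cut at about 17% in these data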
Target sequence (Q9HAT2 whole entry, looked up): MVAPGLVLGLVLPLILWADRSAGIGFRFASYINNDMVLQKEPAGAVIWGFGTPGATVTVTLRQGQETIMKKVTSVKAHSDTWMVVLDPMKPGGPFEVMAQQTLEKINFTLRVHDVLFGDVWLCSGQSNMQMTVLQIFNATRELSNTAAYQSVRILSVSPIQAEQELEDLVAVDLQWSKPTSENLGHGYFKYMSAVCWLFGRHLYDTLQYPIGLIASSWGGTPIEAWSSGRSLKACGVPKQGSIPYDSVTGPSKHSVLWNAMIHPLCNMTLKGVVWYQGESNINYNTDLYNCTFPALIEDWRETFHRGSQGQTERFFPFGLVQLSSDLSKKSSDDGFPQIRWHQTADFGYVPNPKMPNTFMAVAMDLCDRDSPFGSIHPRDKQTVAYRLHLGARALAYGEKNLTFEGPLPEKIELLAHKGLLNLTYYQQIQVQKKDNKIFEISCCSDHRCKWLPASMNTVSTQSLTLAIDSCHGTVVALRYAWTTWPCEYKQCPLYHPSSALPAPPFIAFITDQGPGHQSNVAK
SIAE inh conf = human SIAE inhibitors, retest, confirmation, biochemical, fluorescence polarization, FP-Rh probe, triplicate | 13% of 2,300 active | inhibition, % at 9.66 µM | shares compounds with SIAE primary | AID 1117263, 2014 | SIAE FP-Rh activity-based probe;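 active means mean inhibition of the replicates above the hit cutoff set in the primary screen, cut at about 17% in these data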;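 further: inhibitors lower polarization as more probe stays unbound to SIAE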
Of the large screens only hits and unclear results are named; the others gave an inactive call (follow-up assays come after a bar, where shown). Most compounds without a hit are left out; they make up all but 3.3% or so of the library.

COc1ccccc1CNC(=O)Nc1cccs1	none
O=C(c1cncnc1)N1CCC(n2nnc3ncccc32)CC1	none (no result: TCR CD3 inh)
CC(=O)c1ccc2c(c1)C1C=CCC1C(c1ccc(S(=O)(=O)N3CCOCC3)cc1)N2 (stereo unspecified)	SIAE primary 17.8 | SIAE inh conf inactive
O=C1c2ccccc2C(c2nnnn2-c2ccc3c(c2)OCCO3)N1Cc1cccnc1 (stereo unspecified)	SIAE primary 25 | SIAE inh conf inactive
CCOC(=O)CC[C@H]1CC[C@]2(CCCN(Cc3ccccc3)C2)O1	none (no result: TCR CD3 inh)
CC(=O)c1cccc(NC(=S)NC2CCCCC2)c1	SIAE primary 18.9 | SIAE inh conf inactive
COc1ccccc1CCC(=O)OCC(=O)N1c2ccccc2NC(=O)C1(C)C	SIAE primary 21 | SIAE inh conf inactive
COc1ccc(C(=S)N2CCN(C)CC2)cc1Br	none
C[C@H]1CN([C@@H](C)CO)S(=O)(=O)c2ccc(Br)cc2O[C@H]1CN(C)C(=O)c1ccccc1F	none
COc1ccc(N=C2SC(C(=O)O)CC(=O)N2C)cc1 (stereo unspecified)	SIAE primary 25 | SIAE inh conf inactive
CCCN(CCC)Cc1c(C(=O)N/N=C/c2ccco2)nnn1-c1nonc1N	SIAE primary 17.2 | SIAE inh conf inactive
COc1cc(CNc2ccc(N3CCOCC3)cc2)ccc1OCC(=O)NC(C)(C)C	SIAE primary 19 | SIAE inh conf inactive
CCn1c(=O)[nH]n(C/C(C)=C\c2c[n+](Cc3ccc4c(c3)OCO4)c(N)[nH]2)c1=O	none (no result: rCAG RNA binder, TCR CD3 inh)
CCCCNC(=O)CCC(=O)Nc1ccc2nc(N3CCCCC3)cc(C)c2c1	none
COc1ccccc1COC(=O)c1cccc(S(=O)(=O)N(C)Cc2ccccc2)c1	none (no result: TCR CD3 inh)
COc1ccccc1NC(=O)Nc1nc(CC(=O)Nc2ccc(N(C)C)cc2)cs1	SIAE primary 27 | SIAE inh conf inactive
COC(=O)C1CN(Cc2ccc(OC)cc2)CCS(=O)(=O)N1Cc1cn(Cc2ccc(OC)cc2)nn1 (stereo unspecified)	none (no result: TCR CD3 inh)
COCCCNC(=O)C1CCN(S(=O)(=O)c2ccc3[nH]c(=O)oc3c2)CC1	none (no result: TCR CD3 inh)
COc1cc(OC)c(NC(=O)N2CCOCC2)cc1Cl	SIAE primary 25 | SIAE inh conf inactive
COc1cc(NC(=O)Nc2nc(C(N)C3CCCCC3)cs2)cc(OC)c1OC (stereo unspecified)	SIAE primary 20.6 | SIAE inh conf inactive
COc1cccc(NC(=O)Nc2nc(-c3ccc(OC)c(OC)c3)cs2)c1	SIAE primary 34 | SIAE inh conf inactive
COc1ccccc1CNC(=O)COC(=O)c1ccco1	none
CCOc1cc(/C=N/Nc2ccc(C(=O)O)cc2)ccc1OC(=O)c1ccccc1C	SIAE primary 26 | SIAE inh conf 31
CS(=O)(=O)N(CC(=O)NCCSC1CCCCC1)c1cccc(F)c1	SIAE primary 18 | SIAE inh conf inactive
COc1ccc(-n2c(Cc3cccn3C)nnc2SCC(=O)Nc2nccs2)cc1	SIAE primary 17.3 | SIAE inh conf inactive
O=C1CCCC(O)=C1N=Nc1ccc(C(=O)O)cc1	SIAE primary 66.2 | SIAE inh conf inactive
CC(C)(C)C(=O)N1CCN(c2nc3ccc(Cl)cc3s2)CC1	SIAE primary 18 | SIAE inh conf inactive
CCOc1cc(/C=N\NC(=O)c2ccc(NC(=O)C(C)(C)C)cc2)ccc1OC(=O)c1ccc(OC)cc1	none
Cc1cccc(/C(N)=N/OC(=O)c2ccc(F)cc2)c1	SIAE primary 20.5 | SIAE inh conf inactive
COc1ccc(S[C@]2(C(=O)NCCCN(C)C)CC(=O)N[C@@H]2c2ccc(OC)cc2)cc1	none (no result: TCR CD3 inh)
O=C(O)c1ccccc1Nc1ccc([N+](=O)[O-])cc1	none

High-throughput results from PubChem.
